Key:
MCF7 [1] = experiment: Anticancer activity against human MCF7 cells; type: functional
In short: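 Human MCF-7 breast cancer cells exposed to compound for 48 h. The IC50 (50% inhibitory concentration) is reported as the average of three individual experiments.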

HeLa = experiment: Anticancer activity against human HeLa cells assessed as reduction in cell viability incubated for 48 hrs by MTT assay; type: functional, cell-based
MCF7 [2] = experiment: Anticancer activity against human MCF7 cells assessed as reduction in cell viability incubated for 48 hrs by MTT assay; type: functional, cell-based; settings: MCF7, 48 h
DU-145 = experiment: Anticancer activity against human DU145 cells assessed as reduction in cell viability incubated for 48 hrs by MTT assay; type: functional, cell-based; settings: DU-145, 48 h
HT-29 = experiment: Anticancer activity against human HT-29 cells assessed as reduction in cell viability incubated for 48 hrs by MTT assay; type: functional, cell-based; settings: HT-29, 48 h
A549 = experiment: Anticancer activity against human A549 cells assessed as reduction in cell viability incubated for 48 hrs by MTT assay; type: functional, cell-based; settings: A549, 48 h

Row | GI50 (MCF7 [1]) [µM] | SMILES | IC50 (HeLa) [µM] | IC50 (MCF7 [2]) [µM] | IC50 (DU-145) [µM] | IC50 (HT-29) [µM] | IC50 (A549) [µM]
1 | 2.13 | CC(=O)N1C(=O)[C@]2(Sc3ncccc3C(=O)N2c2ccccc2)c2cc(Br)ccc21 | – | – | – | – | –
2 | 2.6 | CN1O[C@@]2(C[C@@H]1c1ccccc1)C(=O)Nc1ccccc12 | – | – | – | – | –
3 | – | CCOC(=O)[C@H]1[C@H](C(O)c2ccc(OC)cc2)C12C(=O)Nc1ccccc12 (relative stereo) | 5.78 | 4.78 | 1.94 | 2.29 | 27.5
4 | – | CCOC(=O)[C@H]1[C@H](C(=O)c2ccc(Cl)cc2)C12C(=O)Nc1ccc(Cl)cc12 (relative stereo) | > 100 | 30.8 | > 100 | 79.4 | 32.4
5 | – | CCOC(=O)[C@H]1[C@H](C(=O)c2ccc(C)cc2)C12C(=O)Nc1ccc(Cl)cc12 (relative stereo) | > 100 | 90.2 | > 100 | > 100 | > 100
6 | – | CCOC(=O)[C@H]1[C@H](C(=O)c2ccc(OC)c(OC)c2)C12C(=O)Nc1ccc(Cl)cc12 (relative stereo) | 13 | 20.3 | 8.31 | 9.92 | 7.07
7 | – | CCOC(=O)[C@H]1[C@H](C(=O)c2ccc3ccccc3c2)C12C(=O)Nc1ccc(Cl)cc12 (relative stereo) | 7.76 | 4.89 | 5.24 | 5.01 | 6.16
8 | – | CCOC(=O)[C@H]1[C@H](C(=O)c2ccc([N+](=O)[O-])cc2)C12C(=O)Nc1ccc(Cl)cc12 (relative stereo) | 10.7 | 4.26 | 2.88 | 2.95 | 3.59
9 | – | CCOC(=O)[C@H]1[C@H](C(=O)c2ccccc2)C12C(=O)N(C)c1ccccc12 (relative stereo) | 19.5 | 13.2 | 7.94 | 16.1 | 7.24
10 | – | CCOC(=O)[C@H]1[C@H](C(=O)c2ccc3ccccc3c2)C12C(=O)N(C)c1ccccc12 (relative stereo) | > 100 | 75.9 | > 100 | > 100 | 98.5

Reference: ChEMBL document CHEMBL3627653, “Synthesis and biological evaluation of spiro[cyclopropane-1,3'-indolin]-2'-ones as potential anticancer agents” (Bioorg Med Chem Lett, 2015)
